# PHOSPHO1 block – inhibitors of human PHOSPHO1 phosphatase. inhibition, % at 13.3 µM. recombinant PHOSPHO1, absorbance phosphatase assay. Q8TCT1. 290,000 tested, 1.1% active; in the data active = inhibition above about 60%
# CHT PAM – human CHT allosteric activation. AID 488977. B-score at 10 µM. 310,000 tested, 0.49% active. CHT-expressing cells, membrane potential dye, choline EC20; active compounds read high; LV-AA mutant CHT in HEK293 cells;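 active = initial fluorescence not abnormally high and integrated response B-score, plate-corrected, over 3 SD above library mean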
# Target sequence (Q9GZV3 whole entry, looked up): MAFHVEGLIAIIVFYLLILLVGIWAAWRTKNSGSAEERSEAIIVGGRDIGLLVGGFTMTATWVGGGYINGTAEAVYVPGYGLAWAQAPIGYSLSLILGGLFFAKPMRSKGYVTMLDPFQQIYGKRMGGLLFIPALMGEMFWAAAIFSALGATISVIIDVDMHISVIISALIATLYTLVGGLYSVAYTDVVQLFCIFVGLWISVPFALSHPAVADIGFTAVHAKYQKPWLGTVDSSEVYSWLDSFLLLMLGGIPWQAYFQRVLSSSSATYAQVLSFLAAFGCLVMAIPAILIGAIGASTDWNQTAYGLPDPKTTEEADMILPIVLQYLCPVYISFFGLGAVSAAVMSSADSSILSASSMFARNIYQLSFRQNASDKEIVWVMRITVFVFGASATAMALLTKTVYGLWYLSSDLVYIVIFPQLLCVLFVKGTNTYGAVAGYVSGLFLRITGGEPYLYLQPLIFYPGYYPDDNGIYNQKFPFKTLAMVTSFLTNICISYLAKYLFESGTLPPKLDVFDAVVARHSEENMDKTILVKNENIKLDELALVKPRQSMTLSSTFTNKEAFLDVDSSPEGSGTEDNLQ
# CHT inh – human CHT choline transport inhibition; B-score at 10 µM; CHT-expressing cells, membrane potential dye, choline response; active compounds read low; 310,000 tested, 0.86% active; AID 488975; Q9GZV3;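 active = B-score over 3 SD under the library average, and starting fluorescence ratio not unusually high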;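 note: choline stimulus applied at its EC90 after an EC20 pre-addition; B-score computed on integrated fluorescence ratio after choline addition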
# Lipid droplet – hepatic lipid droplet formation modulation. AML12 mouse hepatocytes, oleate lipid droplets, BODIPY imaging. inhibition, % at 6.5 µM. 240,000 tested, 0.4% active. AID 1656;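 active = lipid droplet intensity inhibited by at least 50%, with more than 500 cells counted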
#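 System: AML12 hepatocytes (mouse). Probe or stimulus: oleic acid at 100 µM to induce lipid droplet formation. Times: overnight treatment with compound plus oleate. Detection: Image-based BODIPY and DAPI two-channel analysis. Evaluation: percent inhibition of filter-corrected integrated lipid droplet intensity per well.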
# HSF1 inh – HSF1 inhibition. activity change, negative = inhibition, % at 7.5 µM (by protocol). NIH3T3-HGL HSE-luciferase, MG132-induced, luminescence 8 h; active compounds read low. AID 2098. 300,000 tested, 0.77% active;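 active = more than half of replicate wells show activity change below -50%, luminescence cut by over half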;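 note: luciferase reports HSF-1 transcriptional activity via heat shock element; 0% = median of DMSO wells and -100% = zero luminescence signal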
# HSF1 activator – increases HSF-1 driven luciferase reporter signal; 300,000 tested, 1.7% active; NIH3T3-HGL HSF-1 luciferase reporter, MG132, 8 h; 100% = twice DMSO control signal; activation, % at 9 µM;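 active = mean replicate activation of at least 50% with a set share of replicates each reaching 50%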;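 note: 0% = median of the neutral control wells and 100% = twice that signal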
# CHT inh conf – confirmation of human choline transporter CHT inhibitors; shares compounds with CHT inh; CHT-expressing cells, choline membrane potential dye; LV-to-AA substituted CHT, HEK293 cells; CHT activity remaining % of control (active compounds read low), % at 10 µM; 2,400 tested, 70% active;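 active = choline transporter activity left, mean of duplicates at 10 µM, below buffer-only control mean minus 3 SD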;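 note: depolarization triggered by choline at its EC90 following an EC20 pre-addition; 0% = hemicholinium-3 full block and 100% = buffer-only control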
# HEK293 MPD ctr – CHT inhibitor counter-screen hit in parental HEK293 cells | shares compounds with CHT inh | membrane potential dye, choline response; active = decrease or increase beyond buffer ±3SD | membrane potential ratio readout (active if shifted either direction beyond buffer ±3SD; no single direction) at 10 µM | 2,400 tested, 4% active | AID 493222;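 note: parental cells lack the transporter so any hit is non-specific; ratio is peak minus trough fluorescence over baseline after EC90 choline challenge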
# Numbers without * were called inactive; i = inactive; / = no result shown. This is a sample that favours compounds with a hit; in the whole collection about 4.9% have one here.
SMILES,PHOSPHO1 block,CHT PAM,CHT inh,Lipid droplet,HSF1 inh,HSF1 activator,CHT inh conf,HEK293 MPD ctr
Cc1cc(C)nc(N2CCC(C(=O)NCc3cccs3)CC2)n1,15.2,i,-8.3*,/,5.1,-8.5,i,i
Cc1ccc(-c2cc(-c3ccccc3)c(C#N)c(Br)n2)cc1,-8.8,i,i,8.5,-4.0,-3.7,/,/
CCn1c(SCc2nc3ccccc3c(=O)[nH]2)nnc1C(C)NC(=O)c1ccccc1 (configuration not stated),-0.7,i,i,-14.0,6.4,2.0,/,/
CC1(C)Cc2c(C#N)c(N3CCN(C(=O)c4ccco4)CC3)nc(-c3ccco3)c2CS1,-3.2,i,i,-2.8,9.0,15.9,/,/
CCOC(=O)N1CCN(C(=O)CCCn2c(=S)[nH]c3ccsc3c2=O)CC1,-21.8,i,-12*,1.3,-8.1,-6.0,6.4%*,i
Nn1c(SCC(=O)Nc2ccccc2)nnc1-c1cccnc1,10.7,i,i,16.3,-1.1,11.3,/,/
Nc1nc(CSCCO)nc(Nc2ccc(F)cc2)n1,-0.3,i,i,7.0,-1.1,8.3,/,/
COc1ccccc1N=Nc1[nH]c2ccc(C)cc2c1O,-15.4,i,i,4.4,-3.1,7.1,/,/
O=C(NCCc1ccccc1)c1ccc2c(=O)[nH]c3c(C(=O)NCC4CCCO4)sc(=S)n3c2c1 (configuration not stated),22.3,i,-10.3*,-0.7,12.0,15.0,-19.4%*,i
CN(C(=O)c1ccccc1Cl)C1CCCCC1,39.3,i,-6.75*,-12.6,-3.2,0.7,i,i
CCc1nn(CCCC(=O)N2CCc3ccccc3C2)c(=O)c2cc3occc3n12,-56.0,i,-5.68*,-5.0,-10.2,9.5,57.9%*,-9.01*
Cc1cccc(/C=N/N2CCN(c3ccccc3)CC2)c1,4.2,i,i,-5.0,4.3,28.5,/,/
O=C(O)C1CCN(c2nc(-c3ccccc3)nc3c2oc2ccccc23)CC1,11.6,i,-5.98*,/,-4.5,0.9,63.2%*,i
Cc1cc(-c2nc3cccnc3s2)ccc1NS(=O)(=O)c1ccc2c(c1)OCCO2,14.1,i,-7.32*,-13.8,-1.8,-6.1,i,i
COc1cccc(C2C(C#N)=C(N)Oc3c2oc(CO)cc3=O)c1OC (configuration not stated),-4.2,i,i,/,-43.8,-48.8,/,/
Nn1c(SCC(=O)Nc2ccc(F)cc2F)nnc1-c1cccnc1,1.9,i,i,/,15.6,24.9,/,/
CC(=O)Nc1cccc(C(=O)OC(C)C(=O)Nc2ccc(S(=O)(=O)N3CCCC3)cc2)c1 (configuration not stated),/,i,-6.91*,/,-0.1,0.2,63.3%*,i
CCN1CCN(c2cc(C)c3cc(NC(=S)N4CCC5(CC4)OCCO5)ccc3n2)CC1,-18.8,i,-5.02*,4.9,1.3,-3.1,39.6%*,i
Cc1nnc(NC(=O)c2nc(S(=O)(=O)Cc3ccccc3)ncc2Cl)s1,34.4,i,-10.7*,-21.8,-35.5,-39.3,27.5%*,i
CC1CCCCN1C(=O)c1ccc(C(=O)Nc2ccc(F)cc2)cc1 (configuration not stated),/,i,-6.43*,/,/,/,45.0%*,i
Cc1cc(N2CCOCC2)n2cc(-c3ccccc3)nc2n1,32.6,i,i,-1.0,-35.6,-46.7,/,/
Cc1ccccc1CNS(=O)(=O)c1ccc2c(c1)OCCO2,-14.4,i,-5.81*,-11.7,4.7,1.3,64.2%*,i
O=C1NC(=O)/C(=C/c2cccc3ccccc23)S1,19.1,i,-4.99*,0.4,15.6,46.2,62.2%*,i
COC(=O)c1ccc(OC)c(CSc2nnc(COc3ccc(OC)cc3)o2)c1,-27.6,i,i,-18.9,6.3,-4.5,/,/
CC(Sc1nc(N)c(NC(=O)c2ccc(Br)o2)c(=O)[nH]1)C(=O)O (configuration not stated),31.3,i,i,6.4,-3.1,-7.7,/,/
SMILES,PHOSPHO1 block,CHT PAM,CHT inh,Lipid droplet,HSF1 inh,HSF1 activator,CHT inh conf,HEK293 MPD ctr
CCn1c2ccccc2c(=O)c2ccccc21,3.4,i,-8.18*,-1.2,-8.9,5.8,14.9%*,i
Cc1ccc(C(=O)NCCCN2CCOCC2)c(C)c1,34.0,i,i,5.3,-7.3,-9.4,/,/
Cc1ccc(Cn2c(=N)c(C(=O)NC3CCCCC3)cc3c(=O)n4ccccc4nc32)cc1,22.6,i,i,-12.3,3.7,7.8,/,/
CN(C)c1ccc(C(=O)c2ccc(O)cc2O)cc1,-4.4,i,-5.99*,14.5,15.3,0.7,60.7%*,i
Cc1ccc(C(=O)C[n+]2cc(Br)cc(Br)c2)cc1,-3.6,i,-13.3*,-1.5,-5.6,-12.2,21.4%*,i
c1ccc(C[C@H]2CN=C(Nc3ccccc3)N2CCC2CCCC2)cc1,/,i,-6.76*,/,/,/,56.1%*,i
CC(C)c1ccc(S(=O)(=O)/N=C2\C=C(NS(=O)(=O)c3ccccc3)C(=O)c3ccccc32)cc1,55.3,i,-10.1*,-7.8,2.5,11.8,38.9%*,i
COc1ccc(C(=O)Nc2nc(CC(=O)NCCc3ccccc3)cs2)cc1,/,i,-5.15*,/,14.5,9.9,i,i
CC(=O)c1ccc(Sc2nnc(C)s2)c([N+](=O)[O-])c1,-25.7,i,i,1.7,11.4,20.6,/,/
CC(C)C[C@H]1CN=C(Nc2ccccc2)N1CC1CCCC1,-7.3,i,i,/,-1.3,-17.4,/,/
Cc1cc(O)c(/C=N/Nc2ccc(F)cc2)c(=O)o1,-100.1,i,i,3.5,7.0,3.1,/,/
COc1ccc(C2(CNC(=O)c3ccc(C)cc3)CCOCC2)cc1,34.9,i,i,-1.7,7.3,-2.7,/,/
CCOC(=O)N1CCN(C(=O)CCCn2c(=S)[nH]c3ccc(Br)cc3c2=O)CC1,58.9,i,-5.32*,-14.7,-4.5,-2.5,55.2%*,i

# Source: PubChem (several laboratories)
